In ChEMBL document CHEMBL1134785, “Synthesis and biological evaluation of prostaglandin-F alkylphosphinic acid derivatives as bone anabolic agents for the treatment of osteoporosis” (J Med Chem, 2001):

Key:
[1] = Dissociation constant was determined; format: physicochemical
[2] = target: T1, Prostaglandin E2 receptor EP3 subtype (Homo sapiens, UniProt P43115); experiment: In vitro binding at EP3 human prostaglandin receptor using [3H]PGE-2 as radioligand
T1 sequence (P43115 whole entry): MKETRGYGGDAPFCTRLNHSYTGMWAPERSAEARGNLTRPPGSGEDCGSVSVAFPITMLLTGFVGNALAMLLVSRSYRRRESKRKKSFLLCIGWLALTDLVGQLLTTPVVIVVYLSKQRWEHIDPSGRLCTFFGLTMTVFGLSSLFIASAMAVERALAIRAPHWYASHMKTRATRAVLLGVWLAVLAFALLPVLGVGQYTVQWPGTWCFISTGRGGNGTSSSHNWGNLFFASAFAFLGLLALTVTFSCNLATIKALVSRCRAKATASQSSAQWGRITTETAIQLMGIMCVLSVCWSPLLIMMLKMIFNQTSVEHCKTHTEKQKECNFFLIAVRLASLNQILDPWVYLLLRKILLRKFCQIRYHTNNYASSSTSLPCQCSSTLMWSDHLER
Outline: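 Receptors stably expressed in CHO cells, collected 4-5 days after seeding. Membranes made by lysis (Tris, EDTA, protease inhibitors) and 100000g pellet, then resuspended at 1 mg protein/mL in TME. Radioligands at 5 nM: [3H]PGE2 for EP2/EP3/EP4, [3H]Iloprost for IP, [3H]SQ-29548 for TP. Competition binding with filtration and counting.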

[3] = system: Rattus norvegicus; experiment: Bone Volume /Tissue Volume (%)measured using micro Computed Tomography(CT) after a dose of 1000 ug/kg in Vertebral Bone; format: functional; details: at 1000 µg/kg
[4] = system: Rattus norvegicus; experiment: Bone Volume /Tissue Volume (%)measured using micro Computed Tomography(CT) after a dose of 3000 ug/kg in Vertebral Bone; format: functional; details: at 3000 µg/kg
[5] = system: Rattus norvegicus; experiment: Bone Volume /Tissue Volume (%)measured Histomorphometrically after a dose of 100 ug/kg in proximal tibial metaphysis; format: functional; details: at 100 µg/kg
[6] = system: Rattus norvegicus; experiment: Bone Volume /Tissue Volume (%)measured Histomorphometrically after a dose of 1000 ug/kg in proximal tibial metaphysis; format: functional; details: at 1000 µg/kg
[7] = system: Rattus norvegicus; experiment: Bone formation rate/tissue volume (%/year)bone Histomorphometrically after a dose of 1000 ug/kg in proximal tibial metaphysis; format: functional; details: at 1000 µg/kg
[8] = system: Rattus norvegicus; experiment: Bone formation rate/tissue volume (%/year) bone measured histomorphometrically after a dose of 300 ug/kg in proximal tibial metaphysis; format: functional; details: at 300 µg/kg
[9] = system: Rattus norvegicus; experiment: Derived trabecular no (mm-1)measured using micro Computed Tomography(CT) after a dose of 1000 ug/kg in Vertebral Bone; format: functional, Trabecula
Outline: (§1)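 Micro-CT of the fifth lumbar vertebra, measuring cancellous bone volume and architecture. Rats were 6 months old, OVX 60 days before treatment, then dosed daily for 60 days. Test-agent doses were 10–3000 µg/kg, given as a once-daily subcutaneous injection; 6 mg/kg/day was given to the positive-control group. Groups were compared with vehicle by ANOVA plus LSD test.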

[10] = system: Rattus norvegicus; experiment: Derived trabecular no […]measured using micro Computed Tomography(CT) after a dose of 30 ug/kg in Vertebral Bone; format: functional, Trabecula; outline: as §1
[11] = system: Rattus norvegicus; experiment: Derived trabecular no […]measured using micro Computed Tomography(CT) after a dose of 300 ug/kg in Vertebral Bone; format: functional, Trabecula; outline: as §1
[12] = system: Rattus norvegicus; experiment: Directly measured thickness(um) using micro Computed Tomography(CT) after a dose of 1000 ug/kg in Vertebral Bone; format: functional; outline: as §1
[13] = system: Rattus norvegicus; experiment: Endosteal eroded surface(%) measured Histomorphometrically after a dose of 100 ug/kg in tibial diaphysis; format: functional
Outline: (§2)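 Tibial histomorphometry in 6-month-old rats, OVX 60 days before treatment, then daily injection for 60 days. Vehicle was acetate-buffered saline with methylcellulose and polyoxyethylenesorbitan monooleate. Rats received xylenol orange 90 mg/kg before treatment and calcein 10 mg/kg at 14 and 4 days pre-sacrifice. Rats were killed by cardiac puncture under ketamine/xylazine. Groups were compared with vehicle by ANOVA plus LSD test.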

[14] = system: Rattus norvegicus; experiment: Endosteal eroded surface(%) measured Histomorphometrically after a dose of 30 ug/kg in tibial diaphysis; format: functional; outline: as §2
[15] = system: Rattus norvegicus; experiment: Endosteal mineralizing surface Histomorphometrically after a dose of 30 ug/kg in tibial diaphysis; format: functional
Outline: (§3)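 Six-month-old rats, bilaterally ovariectomized, 6-8 per group, on natural chow. After 60 days they received once-daily subcutaneous dosing for 60 days at 0.01–3.0 mg/kg. Vehicle was acetate-buffered saline with methylcellulose and polyoxyethylenesorbitan monooleate. Labels were xylenol orange 90 mg/kg before treatment and calcein 10 mg/kg 14 and 4 days before sacrifice. Tibial histomorphometry was read under fluorescent light, with ANOVA/LSD versus vehicle.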

[16] = system: Rattus norvegicus; experiment: Endosteal mineralizing surface Histomorphometrically after a dose of 300 ug/kg in tibial diaphysis; format: functional; outline: as §3
[17] = system: Rattus norvegicus; experiment: Marrow area (mm) measured Histomorphometrically after a dose of 10 ug/kg in tibial diaphysis; format: functional; outline: as §3
[18] = system: Rattus norvegicus; experiment: Marrow area (mm) measured Histomorphometrically after a dose of 1000 ug/kg in tibial diaphysis; format: functional; outline: as §3
[19] = system: Rattus norvegicus; experiment: Periosteal mineral apposition rate ([…]) measured Histomorphometrically after a dose of 1000 ug/kg in tibial diaphysis; format: functional; outline: as §3
[20] = system: Rattus norvegicus; experiment: Periosteal mineralizing surface (%) measured Histomorphometrically after a dose of 30 ug/kg in tibial diaphysis; format: functional
Outline: (§4)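 Rats on natural chow (1.46% Ca) were bilaterally ovariectomized at 6 months and left untreated for 60 days. They then received once-daily subcutaneous doses for 60 days, with vehicle of acetate-buffered saline, methylcellulose and polysorbate. Xylenol orange (90 mg/kg) was given before treatment and calcein (10 mg/kg) 14 and 4 days before sacrifice. Tibiae were analysed by fluorescent histomorphometry, 6-8 rats/group, ANOVA/LSD vs vehicle.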

[21] = system: Rattus norvegicus; experiment: Periosteal mineralizing surface (%) measured Histomorphometrically after a dose of 300 ug/kg in tibial diaphysis; format: functional; outline: as §4
[22] = system: Rattus norvegicus; experiment: Mineral apposition rate ([…])bone measured Histomorphometrically after a dose of 1000 ug/kg in tibial diaphysis; format: functional; outline: as §3
[23] = system: Rattus norvegicus; experiment: Trabecular no (mm)measured Histomorphometrically after a dose of 10 ug/kg in proximal tibial metaphysis; format: functional, Trabecula
Outline: (§5)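 Six-month-old rats were ovariectomized, and 60 days later daily subcutaneous dosing began for 60 days, with vehicle of acetate-buffered saline, methylcellulose and polysorbate. Xylenol orange (90 mg/kg) labelled bone pre-treatment and calcein (10 mg/kg) 14 and 4 days pre-sacrifice. Histomorphometry covered the proximal tibial metaphysis 1-4 mm distal to the growth plate-metaphyseal junction. Groups were 6-8 rats, compared by ANOVA/LSD vs vehicle.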

[24] = system: Rattus norvegicus; experiment: Trabecular thickness […] measured Histomorphometrically after a dose of 100 ug/kg in proximal tibial metaphysis; format: functional, Trabecula; outline: as §5
[25] = system: Rattus norvegicus; experiment: Trabecular thickness […] measured Histomorphometrically after a dose of 30 ug/kg in proximal tibial metaphysis; format: functional, Trabecula; outline: as §5
[26] = system: Rattus norvegicus; experiment: Trabecular thickness […] measured Histomorphometrically after a dose of 300 ug/kg in proximal tibial metaphysis; format: functional, Trabecula; outline: as §5
[27] = system: Rattus norvegicus; experiment: Tissue area (mm) measured Histomorphometrically after a dose of 100 ug/kg in tibial diaphysis; format: functional; outline: as §4
[28] = system: Rattus norvegicus; experiment: Trabecular no (mm)measured Histomorphometrically after a dose of 3000 ug/kg in proximal tibial metaphysis; format: functional, Trabecula; outline: as §5

Q: Which results are given for `CP(=O)(O)CCC/C=C\C[C@@H]1[C@@H](/C=C/[C@@H](O)COc2ccccc2)[C@H](O)C[C@@H]1O`?
A: pKa [1]: 3.1; IC50 [2]: > 10 µM; Activity [3]: 36.98%; Activity [4]: 39.48%; Activity [5]: 5.84%; Activity [6]: 9.43%; Activity [7]: 23.44%; Activity [8]: 18.03%; Derived trabecular number [9]: 4.59 mm-1; Derived trabecular number [10]: 4.44 mm-1; Derived trabecular number [11]: 4.86 mm-1; Directly measured thickness [12]: 128 µm; Endosteal eroded surface [13]: 2.3%; Endosteal eroded surface [14]: 2.01%; Endosteal mineralizing surface [15]: 28.72%; Endosteal mineralizing surface [16]: 29.02%; Marrow area [17]: 0.93 mm²; Marrow area [18]: 0.86 mm²; Periosteal mineral apposition rate [19]: 0 µm/day; Periosteal mineralizing surface [20]: 26.23%; Periosteal mineralizing surface [21]: 9.56%; Mineral apposition rate [22]: 1.01 µm/day; Trabecular no. [23]: 0.58 1/mm; Trabecular thickness [24]: 45.5 µm; Trabecular thickness [25]: 41.2 µm; Trabecular thickness [26]: 44 µm; Tissue area [27]: 4.95 mm; Trabecular no. [28]: 1.51 1/mm
